The target of assay [1] is Phosphatidylinositol 4,5-bisphosphate 3-kinase catalytic subunit alpha isoform (Homo sapiens) (UniProt P42336). The assay can be described thus: Inhibition of wild-type human partial length PIK3CA (R108 to N1068 residues) expressed in mammalian expression system at 1 uM by Kinomescan method. The method in brief:
(§1)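 Binding-competition screen on the KINOMEscan platform, run by the provider, with the test compound at 1 μM. Readout is percent of control: (test signal − positive control signal)/(negative control signal − positive control signal) × 100. The DMSO negative control is set as 100% Ctrl and a control compound as 0% Ctrl. Lower values mean stronger hits.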

The target in assay [2] is TGF-beta receptor type-1 (Homo sapiens) (UniProt P36897). As to the kind of experiment: Inhibition of wild-type human partial length TGFBR1 (D179 to M503 residues) expressed in bacterial expression system at 1 uM by Kinomescan method. The method, boiled down: (§2)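 Single-concentration screen at 1 μM on the KINOMEscan panel (98 kinases), run by the platform provider. Results are given as percent of control: % Ctrl = [(test signal − positive control signal)/(negative control signal − positive control signal)] × 100. DMSO serves as negative control (100% Ctrl) and a control compound as positive control (0% Ctrl). Lower values mean stronger binding hits.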

In assay [3] the target is SRSF protein kinase 3 (Homo sapiens) (UniProt Q9UPE1). As to the kind of experiment: Inhibition of wild-type human partial length SRPK3 (P41 to P567 residues) expressed in bacterial expression system at 1 uM by Kinomescan method. The method in brief: as §2
Assay [4] addresses Cyclin-dependent kinase 7 (Homo sapiens) (UniProt P50613). As to the kind of experiment: Inhibition of wild-type human full length CDK7 (M1 to L344 residues) expressed in mammalian expression system at 1 uM by Kinomescan method. The method, boiled down:
(§3)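 KINOMEscan competition binding screen at 1 μM compound. Results reported as % of control = (test − positive control)/(DMSO negative control − positive control) × 100, where lower values mean stronger hits.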

Assay [5] has as its target Serine/threonine-protein kinase B-raf (Homo sapiens) (UniProt P15056). As to the kind of experiment: Inhibition of wild-type human partial length BRAF (S429 to E741 residues) expressed in mammalian expression system at 1 uM by Kinomescan method. The method, boiled down: as §1
Assay [6] concerns the target Angiopoietin-1 receptor (Homo sapiens) (UniProt Q02763). The assay can be described thus: Inhibition of wild-type human partial length TIE2 (N804 to T1112 residues) expressed in bacterial expression system at 1 uM by Kinomescan method. The method, boiled down:
as §2

The target of assay [7] is Inhibitor of nuclear factor kappa-B kinase subunit beta (Homo sapiens) (UniProt O14920). The assay can be described thus: Inhibition of wild-type human full length IKK-beta (M1 to S756 residues) expressed in mammalian expression system at 1 uM by Kinomescan method. The method in brief:
as §3

Assay [8] has as its system Mus musculus. The assay can be described thus: Antiinflammatory activity in LPS-induced C57BL/6 mouse model of acute lung injury assessed as reduction in COX2 mRNA level at 10 mg/kg, iv pretreated for 15 mins followed by LPS stimulation and measured after 6 hrs by SYBR green staining-based qRT-PCR analysis. The format is functional, organism-based. The method, boiled down: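 Total lung RNA extracted, with DNase I removal of residual DNA. Quantitative PCR with mouse gene primers; each gene normalized to β-actin. C57BL/6 mice given compound iv 15 min before intraperitoneal LPS (20 mg/kg) and killed at 6 h.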

Assay [9] has as its target Casein kinase I isoform delta (Homo sapiens) (UniProt P48730). As to the kind of experiment: Inhibition of wild-type human full length CSNK1D (M1 to K409 residues) expressed in bacterial expression system at 1 uM by Kinomescan method. The method, boiled down:
as §3

Assay [10] concerns the target Testis-specific serine/threonine-protein kinase 1 (Homo sapiens) (UniProt Q9BXA7). The assay can be described thus: Inhibition of wild-type human full length TSSK1B (M1 to Q367 residues) expressed in bacterial expression system at 1 uM by Kinomescan method. The method, boiled down:
as §3

Assay [11] addresses Aurora kinase B (Homo sapiens) (UniProt Q96GD4). As to the kind of experiment: Inhibition of wild-type human partial length AURKB (D25 to A303 residues) expressed in mammalian expression system at 1 uM by Kinomescan method. The method in brief:
as §1

Assay [12] deals with Tyrosine-protein kinase JAK2 (Homo sapiens) (UniProt O60674). As to the kind of experiment: Inhibition of wild-type human partial length JAK2 JH1 catalytic domain (A829 to G1132 residues) expressed in mammalian expression system at 1 uM by Kinomescan method. The method, boiled down: as §1
Sequence of Tyrosine-protein kinase JAK2 (Homo sapiens) (O60674 whole entry, the tested form may be a part): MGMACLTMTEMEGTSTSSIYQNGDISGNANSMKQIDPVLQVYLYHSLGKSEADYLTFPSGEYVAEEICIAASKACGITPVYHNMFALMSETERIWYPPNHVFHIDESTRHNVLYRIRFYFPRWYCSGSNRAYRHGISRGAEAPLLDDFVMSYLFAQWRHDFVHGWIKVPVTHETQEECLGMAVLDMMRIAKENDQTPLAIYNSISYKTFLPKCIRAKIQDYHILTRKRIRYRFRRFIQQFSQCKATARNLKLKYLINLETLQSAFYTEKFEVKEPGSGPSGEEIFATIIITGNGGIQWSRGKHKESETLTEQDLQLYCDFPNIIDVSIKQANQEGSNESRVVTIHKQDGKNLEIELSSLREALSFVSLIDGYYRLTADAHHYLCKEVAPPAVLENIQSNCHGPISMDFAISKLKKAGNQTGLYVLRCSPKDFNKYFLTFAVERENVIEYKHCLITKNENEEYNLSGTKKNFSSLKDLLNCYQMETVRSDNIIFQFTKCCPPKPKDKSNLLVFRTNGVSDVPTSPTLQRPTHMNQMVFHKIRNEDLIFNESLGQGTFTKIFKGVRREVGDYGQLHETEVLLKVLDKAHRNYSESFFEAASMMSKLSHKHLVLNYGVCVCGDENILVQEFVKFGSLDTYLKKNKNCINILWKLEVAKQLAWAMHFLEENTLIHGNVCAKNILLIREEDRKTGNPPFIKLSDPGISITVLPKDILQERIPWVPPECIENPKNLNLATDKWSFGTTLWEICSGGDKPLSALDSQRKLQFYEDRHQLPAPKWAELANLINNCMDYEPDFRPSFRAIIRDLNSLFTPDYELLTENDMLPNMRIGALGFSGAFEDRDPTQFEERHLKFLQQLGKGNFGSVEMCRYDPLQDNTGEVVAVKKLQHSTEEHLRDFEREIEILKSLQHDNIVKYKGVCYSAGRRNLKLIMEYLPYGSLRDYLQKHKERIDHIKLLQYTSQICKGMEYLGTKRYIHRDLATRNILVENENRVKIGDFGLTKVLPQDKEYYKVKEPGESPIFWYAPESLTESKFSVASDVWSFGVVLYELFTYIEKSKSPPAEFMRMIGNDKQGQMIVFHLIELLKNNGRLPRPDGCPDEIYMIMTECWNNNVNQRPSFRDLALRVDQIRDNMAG
The target of assay [13] is Cyclin-dependent kinase 16 (Homo sapiens) (UniProt Q00536). As to the kind of experiment: Inhibition of wild-type human partial length PCTK1 (G160 to A474 residues) expressed in mammalian expression system at 1 uM by Kinomescan method. The method in brief: as §1
For assay [14], the target named is Tyrosine-protein kinase ABL1 (Homo sapiens) (UniProt P00519). As to the kind of experiment: Inhibition of wild-type human phosphorylated ABL1 (S229 to K512 residues) expressed in mammalian expression system at 1 uM by Kinomescan method. The method in brief: as §2
For assay [15], the target named is Receptor-type tyrosine-protein kinase FLT3 (Homo sapiens) (UniProt P36888). The assay can be described thus: Inhibition of wild-type human partial length FLT3 (V592 to Y969 residues) expressed in bacterial expression system at 1 uM by Kinomescan method. The method in brief:
as §1

Assay [16] concerns the target MAP/microtubule affinity-regulating kinase 3 (Homo sapiens) (UniProt P27448). The assay can be described thus: Inhibition of wild-type human full length MARK3 (M1 to L729 residues) expressed in bacterial expression system at 1 uM by Kinomescan method. The method in brief:
as §3

Assay [17] deals with Rho-associated protein kinase 2 (Homo sapiens) (UniProt O75116). The assay can be described thus: Inhibition of wild-type human partial length ROCK2 (M1 to T431 residues) expressed in mammalian expression system at 1 uM by Kinomescan method. The method in brief: as §1
Assay [18] deals with Serine/threonine-protein kinase PLK1 (Homo sapiens) (UniProt P53350). The assay can be described thus: Inhibition of wild-type human partial length PLK1 (A33 to F325 residues) expressed in mammalian expression system at 1 uM by Kinomescan method. The method in brief:
as §1

For assay [19], the target named is Serine/threonine-protein kinase pim-3 (Homo sapiens) (UniProt Q86V86). As to the kind of experiment: Inhibition of wild-type human partial length PIM3 (G16 to A317 residues) expressed in bacterial expression system at 1 uM by Kinomescan method. The method, boiled down:
as §1

Assay [20] concerns the target Platelet-derived growth factor receptor alpha (Homo sapiens) (UniProt P16234). As to the kind of experiment: Inhibition of wild-type human partial length PDGFRA (V575 to D1002 residues) expressed in mammalian expression system at 1 uM by Kinomescan method. The method in brief:
as §1

The subject of assay [21] is Mus musculus. The assay can be described thus: Antiinflammatory activity in LPS-induced C57BL/6 mouse model of acute lung injury assessed as suppression of neutrophil lung infiltration by measuring reduction in MPO activity at 5 to 10 mg/kg, iv pretreated for 15 mins followed by LPS stimulation and measured after 6 hrs. The format is functional, organism-based. The method in brief:
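Male C57BL/6 mice (18−22 g; n=8 per group). Compound in 0.1% CMC-Na given by tail vein injection 15 min before intraperitoneal LPS (20 mg/kg); controls received saline. Mice were sacrificed 6 h after LPS, and serum and lung tissue were collected.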

Assay [22] addresses Mitogen-activated protein kinase 11 (Homo sapiens) (UniProt Q15759). As to the kind of experiment: Inhibition of wild-type human full length p38-beta (M1 to Q364 residues) expressed in bacterial expression system at 1 uM by Kinomescan method. The method in brief:
as §3

Assay [23] deals with Myeloid differentiation primary response protein MyD88 (Homo sapiens) (UniProt Q99836). The assay can be described thus: Binding affinity to recombinant MyD88 (unknown origin) by surface plasmon resonance analysis.

Calls of active or inactive are those of the source. The calls are words filed in the database; no cut-off is given here.

Sequence of MAP/microtubule affinity-regulating kinase 3 (Homo sapiens) (P27448 whole entry, looked up, the tested form may be a part): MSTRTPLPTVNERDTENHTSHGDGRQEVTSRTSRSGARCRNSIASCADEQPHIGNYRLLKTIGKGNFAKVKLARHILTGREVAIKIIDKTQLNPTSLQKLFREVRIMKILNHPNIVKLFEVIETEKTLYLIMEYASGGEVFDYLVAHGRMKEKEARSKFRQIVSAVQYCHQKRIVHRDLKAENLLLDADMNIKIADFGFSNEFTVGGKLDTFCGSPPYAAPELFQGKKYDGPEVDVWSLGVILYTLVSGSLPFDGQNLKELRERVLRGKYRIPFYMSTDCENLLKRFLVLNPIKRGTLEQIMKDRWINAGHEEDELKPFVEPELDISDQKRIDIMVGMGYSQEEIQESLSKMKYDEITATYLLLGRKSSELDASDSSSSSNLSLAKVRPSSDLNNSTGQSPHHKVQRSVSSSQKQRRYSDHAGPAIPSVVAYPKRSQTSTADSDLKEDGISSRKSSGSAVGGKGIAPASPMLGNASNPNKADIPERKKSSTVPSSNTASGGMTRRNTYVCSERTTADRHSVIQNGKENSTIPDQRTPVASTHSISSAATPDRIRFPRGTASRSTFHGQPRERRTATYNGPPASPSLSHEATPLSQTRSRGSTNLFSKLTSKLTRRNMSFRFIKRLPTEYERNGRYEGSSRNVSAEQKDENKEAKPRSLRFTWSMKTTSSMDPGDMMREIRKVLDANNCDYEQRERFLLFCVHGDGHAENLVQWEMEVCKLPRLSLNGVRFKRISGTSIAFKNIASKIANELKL
Sequence of Serine/threonine-protein kinase PLK1 (Homo sapiens) (P53350 whole entry, the tested form may be a part): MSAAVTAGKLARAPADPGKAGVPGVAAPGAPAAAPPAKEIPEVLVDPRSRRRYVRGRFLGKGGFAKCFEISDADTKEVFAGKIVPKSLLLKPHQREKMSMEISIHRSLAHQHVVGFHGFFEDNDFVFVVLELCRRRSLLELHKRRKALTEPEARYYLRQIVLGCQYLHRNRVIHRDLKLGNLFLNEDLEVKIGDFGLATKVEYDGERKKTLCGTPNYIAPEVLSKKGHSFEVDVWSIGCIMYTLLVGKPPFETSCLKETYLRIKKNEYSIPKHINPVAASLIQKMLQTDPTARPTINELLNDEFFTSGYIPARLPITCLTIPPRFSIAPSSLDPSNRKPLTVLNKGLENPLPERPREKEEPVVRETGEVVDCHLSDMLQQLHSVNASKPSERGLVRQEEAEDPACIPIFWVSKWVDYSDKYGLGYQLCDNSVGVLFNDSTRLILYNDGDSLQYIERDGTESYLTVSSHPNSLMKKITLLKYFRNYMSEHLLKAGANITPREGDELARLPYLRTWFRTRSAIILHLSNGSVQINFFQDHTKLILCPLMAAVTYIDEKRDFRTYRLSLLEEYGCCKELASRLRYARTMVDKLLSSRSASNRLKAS
Sequence of Testis-specific serine/threonine-protein kinase 1 (Homo sapiens) (Q9BXA7 whole entry, the tested form may be a part): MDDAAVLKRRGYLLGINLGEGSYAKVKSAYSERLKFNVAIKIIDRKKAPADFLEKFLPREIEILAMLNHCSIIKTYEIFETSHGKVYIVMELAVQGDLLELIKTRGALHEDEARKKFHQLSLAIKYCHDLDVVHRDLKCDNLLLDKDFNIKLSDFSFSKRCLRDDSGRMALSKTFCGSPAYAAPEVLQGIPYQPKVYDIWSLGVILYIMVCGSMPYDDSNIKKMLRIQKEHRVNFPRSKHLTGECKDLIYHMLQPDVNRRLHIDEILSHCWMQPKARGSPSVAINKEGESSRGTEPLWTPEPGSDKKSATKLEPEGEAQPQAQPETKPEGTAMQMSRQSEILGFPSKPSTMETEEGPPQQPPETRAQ
Sequence of Angiopoietin-1 receptor (Homo sapiens) (Q02763 whole entry, the tested form may be a part): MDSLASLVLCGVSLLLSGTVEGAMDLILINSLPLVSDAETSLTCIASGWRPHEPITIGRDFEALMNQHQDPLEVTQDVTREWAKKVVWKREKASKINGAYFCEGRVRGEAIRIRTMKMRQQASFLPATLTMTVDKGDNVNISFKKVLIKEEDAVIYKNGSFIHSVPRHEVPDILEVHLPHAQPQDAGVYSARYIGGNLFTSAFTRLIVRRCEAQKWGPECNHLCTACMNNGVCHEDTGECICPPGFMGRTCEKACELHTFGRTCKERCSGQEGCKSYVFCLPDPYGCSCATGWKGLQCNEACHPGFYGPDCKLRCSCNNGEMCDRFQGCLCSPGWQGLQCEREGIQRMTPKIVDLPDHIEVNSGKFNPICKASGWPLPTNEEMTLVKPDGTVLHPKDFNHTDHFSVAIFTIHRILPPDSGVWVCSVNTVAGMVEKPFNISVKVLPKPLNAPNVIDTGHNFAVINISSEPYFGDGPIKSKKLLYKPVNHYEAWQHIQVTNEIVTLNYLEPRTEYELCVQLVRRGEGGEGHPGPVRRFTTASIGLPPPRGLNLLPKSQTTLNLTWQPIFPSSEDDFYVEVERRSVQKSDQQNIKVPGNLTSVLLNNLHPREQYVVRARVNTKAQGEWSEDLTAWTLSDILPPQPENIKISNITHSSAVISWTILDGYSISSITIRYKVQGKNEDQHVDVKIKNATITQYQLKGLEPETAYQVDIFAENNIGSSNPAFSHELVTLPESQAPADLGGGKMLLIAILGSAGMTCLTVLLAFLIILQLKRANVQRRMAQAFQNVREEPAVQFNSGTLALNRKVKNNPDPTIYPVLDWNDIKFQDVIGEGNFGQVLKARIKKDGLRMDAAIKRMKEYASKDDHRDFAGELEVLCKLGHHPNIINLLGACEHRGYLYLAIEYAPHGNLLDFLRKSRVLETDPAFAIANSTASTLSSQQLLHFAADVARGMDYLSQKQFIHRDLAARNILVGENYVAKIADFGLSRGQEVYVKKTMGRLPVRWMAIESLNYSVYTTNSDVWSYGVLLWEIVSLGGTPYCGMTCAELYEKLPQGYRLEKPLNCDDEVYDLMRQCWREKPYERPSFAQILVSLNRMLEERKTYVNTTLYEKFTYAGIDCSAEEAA
Sequence of Inhibitor of nuclear factor kappa-B kinase subunit beta (Homo sapiens) (O14920 whole entry, the tested form may be a part): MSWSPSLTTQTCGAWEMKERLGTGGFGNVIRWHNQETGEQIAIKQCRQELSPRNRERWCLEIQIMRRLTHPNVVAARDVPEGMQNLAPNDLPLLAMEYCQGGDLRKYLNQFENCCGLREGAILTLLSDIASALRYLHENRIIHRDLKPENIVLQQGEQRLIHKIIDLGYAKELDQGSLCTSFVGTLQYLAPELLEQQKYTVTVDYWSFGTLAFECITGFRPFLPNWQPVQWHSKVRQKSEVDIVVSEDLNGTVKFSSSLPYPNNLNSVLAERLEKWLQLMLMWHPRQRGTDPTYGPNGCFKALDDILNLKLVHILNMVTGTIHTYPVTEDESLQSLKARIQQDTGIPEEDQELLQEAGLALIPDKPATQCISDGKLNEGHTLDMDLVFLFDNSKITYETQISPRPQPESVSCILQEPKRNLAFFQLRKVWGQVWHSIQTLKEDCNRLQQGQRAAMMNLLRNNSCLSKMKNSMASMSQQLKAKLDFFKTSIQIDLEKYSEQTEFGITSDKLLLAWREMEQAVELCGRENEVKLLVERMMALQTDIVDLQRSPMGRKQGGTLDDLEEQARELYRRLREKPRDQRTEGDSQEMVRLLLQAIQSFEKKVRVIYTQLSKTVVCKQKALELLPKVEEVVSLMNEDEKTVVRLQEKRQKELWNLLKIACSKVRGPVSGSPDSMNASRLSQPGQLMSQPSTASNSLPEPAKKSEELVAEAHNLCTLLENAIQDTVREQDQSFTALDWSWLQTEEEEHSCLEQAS

`O=C(Nc1ccc2[nH]nc(-c3ccc4[nH]ccc4c3)c2c1)c1c(Cl)cccc1Cl`: the inhibition result in assay [1], in assay [2], in assay [3], in assay [4], in [5] and in assay [6] was “inactive” in each case. Moreover, the inhibition entry in [7], in assay [9], in assay [10], in assay [11], in assay [12] and in assay [13] was “inactive” throughout. Also, the inhibition entry in assay [14], in assay [15], in [16], in [17], in assay [18] and in assay [19] was “inactive” throughout. Besides, the inhibition result in [20] and in [22] was “inactive” throughout. Moreover, the result in assay [8] and in assay [21] was Active. The outcome in assay [23] was inactive.

Source of the values: ChEMBL document CHEMBL4304739, “Discovery of 3-(Indol-5-yl)-indazole Derivatives as Novel Myeloid Differentiation Protein 2/Toll-like Receptor 4 Antagonists for Treatment of Acute Lung Injury” (J Med Chem, 2019).
